Experimental data collected from several papers.
Lines come from different studies, so protocols differ.
Target: Serine/threonine-protein kinase Nek9 (NEK9, Homo sapiens, UniProt Q8TD19)
One construct used (Q8TD19 1-979): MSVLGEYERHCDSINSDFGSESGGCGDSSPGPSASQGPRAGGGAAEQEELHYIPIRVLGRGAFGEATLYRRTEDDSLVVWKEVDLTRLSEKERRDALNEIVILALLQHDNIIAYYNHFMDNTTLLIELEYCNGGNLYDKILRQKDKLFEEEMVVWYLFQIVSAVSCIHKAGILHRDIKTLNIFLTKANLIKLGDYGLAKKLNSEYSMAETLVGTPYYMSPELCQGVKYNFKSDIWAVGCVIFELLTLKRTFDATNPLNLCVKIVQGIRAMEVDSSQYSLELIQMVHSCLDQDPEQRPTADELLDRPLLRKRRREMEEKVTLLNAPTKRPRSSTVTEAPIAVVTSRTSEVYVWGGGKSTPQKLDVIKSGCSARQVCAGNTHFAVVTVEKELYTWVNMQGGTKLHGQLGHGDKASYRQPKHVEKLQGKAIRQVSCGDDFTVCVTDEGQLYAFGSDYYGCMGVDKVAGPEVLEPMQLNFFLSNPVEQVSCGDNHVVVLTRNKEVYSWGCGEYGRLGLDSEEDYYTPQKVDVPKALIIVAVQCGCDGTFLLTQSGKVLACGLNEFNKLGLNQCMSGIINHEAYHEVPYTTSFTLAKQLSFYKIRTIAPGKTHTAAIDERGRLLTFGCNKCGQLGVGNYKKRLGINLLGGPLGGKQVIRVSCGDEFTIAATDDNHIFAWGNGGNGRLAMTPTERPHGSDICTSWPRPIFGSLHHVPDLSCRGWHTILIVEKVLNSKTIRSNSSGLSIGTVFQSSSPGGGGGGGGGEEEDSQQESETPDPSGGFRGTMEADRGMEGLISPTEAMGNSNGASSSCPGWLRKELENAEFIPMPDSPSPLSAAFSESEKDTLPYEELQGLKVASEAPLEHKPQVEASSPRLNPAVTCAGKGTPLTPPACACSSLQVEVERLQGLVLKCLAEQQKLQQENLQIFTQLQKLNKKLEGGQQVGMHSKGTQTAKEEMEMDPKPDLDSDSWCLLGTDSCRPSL

With `CS(=O)(=O)c1cc(C2(NC(=O)c3cncc4c3cnn4-c3ccc(F)cc3)CC2)ccn1` the remaining binding was 100% (cell-free assay, competition with immobilised ligand; 1 µM).
The remaining activity of `Cc1ccc(C(=O)Nc2ccc(CN3CCN(C)CC3)c(C(F)(F)F)c2)cc1C#Cc1cnc2cccnn12` is reported as 100% (enzyme activity, inhibitor; 23.5 nM).
With `COc1cc(Nc2c(C#N)cnc3cc(OCCCN4CCN(C)CC4)c(OC)cc23)c(Cl)cc1Cl` the remaining signal was 94% (cell-free assay; 0.5 µM).
With `Cc1ccc(NC(=O)c2ccc(C)c(C(F)(F)F)c2)cc1C#Cc1nn(C2CCC(O)CC2)c2ncnc(N)c12` (centres unmarked) the remaining signal was 59% (cell-free assay; 10 µM).
The remaining signal of `O=C1NC(=O)c2cc(Nc3ccc(F)cc3)c(Nc3ccc(F)cc3)cc21` is reported as 107% (cell-free assay; 0.5 µM).
For `CN1CC(Oc2cnc(C#N)cc2-c2ccn3nc(NC(=O)C4CC4)cc3c2)C1`, the inhibition was -3% (enzyme activity, inhibitor; 1 µM).
`CNC(=O)c1cc(Oc2ccc(NC(=O)Nc3ccc(Cl)c(C(F)(F)F)c3)cc2)ccn1` gave a remaining signal of 95.4% (cell-free assay; 0.5 µM).
`O=c1nc(-c2ccccn2)sc2ccccc12` has a remaining binding of 96% (binding, competition with immobilised ligand; 1 µM).
With `CC(C)(C)c1nc2c(s1)c1nc(N)ncc1c1ccc(NS(=O)(=O)c3c(F)cccc3F)c(F)c12` the remaining activity was 96% (enzyme activity, inhibitor, radiometric; 1 µM).
The remaining activity of `COc1cc(Cl)c(C(=O)N[C@@H](CN[C@H]2CC[C@@H](N)CC2)Cc2ccc(C#N)cc2)cc1-c1ccc(CN[C@H](C)c2ccc(C)cc2)o1` is reported as 127% (enzyme activity, inhibitor; 1 µM).
The remaining binding of `N[C@H]1CCN(c2nccc(-c3cnn4ncccc34)n2)C1` is reported as 100% (binding; 1 µM).
The remaining binding of `Nc1c(C(=O)NCc2ccc(C(=O)NCCCC3CCCCC3)cc2)cnn1-c1ccccc1` is reported as 100% (cell-free assay, competition with immobilised ligand; 0.1 µM).
The inhibition of `COc1cc2ncnc(Nc3ccc(Oc4ccccc4)c(C)c3C)c2cc1OC` is reported as 5% (enzyme activity, inhibitor; 1 µM).
The remaining binding of `CCCOc1ccc([C@@H]2[C@@H](C(=O)O)[C@H](c3ccc4c(c3)OCO4)CN2CC(=O)Nc2c(CC)cccc2CC)cc1` is reported as 100% (cell-free assay, competition with immobilised ligand; 1 µM).
`Cc1cnc(NC2CCOCC2)nc1-n1cnc(C(=O)NC(CN)c2cc(F)cc(Cl)c2)c1` (centres unmarked) has a remaining activity of 101% (enzyme activity, inhibitor, radiometric; 1 µM).
For `O=C1Nc2ccc(Cl)cc2C1=Cc1cc(Cl)c(O)c(Cl)c1`, the remaining signal was 103% (cell-free assay; 0.5 µM).
For `Cc1nc(N2CC[C@@H](O)C2)ncc1-c1cc(C(F)(F)F)cc2[nH]ncc12`, the remaining binding was 96% (binding, competition with immobilised ligand; 1 µM).
